Calls of active or inactive are those of the source. The rule behind the calls is not given here.
Key:
Staphylococcus aureus = assay: Antibacterial activity against Staphylococcus aureus ATCC 6538P measured after 24 hrs; type: functional
Escherichia coli = assay: Antibacterial activity against Escherichia coli ATCC 35270 measured after 24 hrs; type: functional; conditions: ATCC 35270, 24 h
Mus musculus [1] = organism: Mus musculus; assay: Activation of AMPKalpha in differentiated mouse 3T3L1 cells assessed as increase in 2-NBDG uptake at 20 uM by fluorescence microscopic analysis
How it was run: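 Differentiated 3T3-L1 adipocytes were treated with 20 μM compound or 100 nM insulin as a positive control, then exposed to 2-NBDG as the fluorescent glucose analogue. Uptake was imaged by fluorescence microscopy as green signal inside the cells.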

C2C12 [2] = assay: Activation of AMPKalpha phosphorylation at Thr172 in mouse C2C12 cells at 20 uM after 30 mins by Western blot analysis; type: cell-based
How it was run: (§1)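 Differentiated mouse C2C12 skeletal myoblasts were given compounds at 20 μM, or Aicar (0.2 mM, AMPK activator), for 30 min. pAMPK (Thr172) and pACC (Ser79) were quantified by Western blot. Mean ± SD of 2–4 independent experiments, compared with vehicle by ANOVA.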

C2C12 [3] = assay: Activation of AMPKalpha in mouse C2C12 cells assessed as increase in phosphorylation of ACC at Ser79 at 20 uM after 30 mins by Western blot analysis; type: cell-based; how it was run: as §1
Trichophyton rubrum = assay: Antifungal activity against Trichophyton rubrum IFO 9185 measured after 48 to 72 hrs; type: functional
Proteus hauseri = assay: Antibacterial activity against Proteus hauseri NBRC 3851 measured after 24 hrs; type: functional; conditions: NBRC 3851, 24 h
[4] = Inhibition of isocitrate lyase (unknown origin)
Bacillus spizizenii = assay: Antibacterial activity against Bacillus subtilis ATCC 6633 measured after 24 hrs; type: functional; conditions: ATCC 6633, 24 h
Aspergillus fumigatus = assay: Antifungal activity against Aspergillus fumigatus HIC 6094 measured after 48 to 72 hrs; type: functional
[5] = Inhibition of recombinant sortase A (unknown origin) using Dabcyl-QALPETGEE-Edans as substrate measured after 1 hr by fluorescence assay; set-up: species or system Bacteria
A549 = assay: Cytotoxicity against human A549 cells after 72 hrs by MTT assay; type: functional, cell-based; conditions: A549, 72 h
Mus musculus [6] = organism: Mus musculus; assay: Activation of AMPKalpha in differentiated mouse 3T3L1 cells assessed as increase in 2-NBDG uptake pretreated for 30 mins followed by 2-NBDG addition measured after 1 hr by fluorescence assay
How it was run: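 2-NBDG uptake in differentiated 3T3-L1 adipocytes. Cells got compounds at several concentrations, or 100 nM insulin as a positive control. After 1 h incubation, fluorescence was read at ex/em 450/535 nm. Mean ± SD (n = 3), compared with vehicle by ANOVA.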

K562 = assay: Cytotoxicity against human K562 cells after 72 hrs by MTT assay; type: functional, cell-based; conditions: K562, 72 h
Kocuria rhizophila = assay: Antibacterial activity against Kocuria rhizophila NBRC 12708 measured after 24 hrs; type: functional; conditions: NBRC 12708, 24 h
Candida albicans = assay: Antifungal activity against Candida albicans ATCC 10231 measured after 48 to 72 hrs; type: functional
[7] = tested on: Trichophyton mentagrophytes; assay: Antifungal activity against Trichophyton mentagrophytes IFO 40996 measured after 48 to 72 hrs; type: functional
Salmonella typhimurium = assay: Antibacterial activity against Salmonella enterica ATCC 14028 measured after 24 hrs; type: functional, Salmonella enterica subsp. enterica serovar Typhimurium; conditions: ATCC 14028, 24 h
[8] = target: Sodium/potassium-transporting ATPase; assay: Inhibition of potassium-activated sodium/potassium ATPase in human placenta using 3-Omethylfluorescein phosphate as substrate measured for 90 secs by fluorescence assay
C2C12 [9] = assay: Activation of AMPKalpha phosphorylation at Thr172 in mouse C2C12 cells at 5 to 20 uM after 30 mins in presence of AMPK inhibitor dorsomorphin by Western blot analysis; type: cell-based
How it was run: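 C2C12 myoblasts were exposed to compound at 5, 10 and 20 μM for 30 min, with compound C pretreatment used to test AMPK dependence. pAMPK (Thr172) was measured by Western blot. Mean ± SD (n = 3), compared with control.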

Row | MIC (Staphylococcus aureus) [µM] | MIC (Escherichia coli) [µM] | Activity (Mus musculus [1]) | MIC (Trichophyton rubrum) [µM] | MIC (Proteus hauseri) [µM] | IC50 [4] [µM] | MIC (Bacillus spizizenii) [µM] | MIC (Aspergillus fumigatus) [µM] | IC50 [5] [µM] | Activity (Mus musculus [6]) | MIC (Kocuria rhizophila) [µM] | MIC (Candida albicans) [µM] | MIC [7] [µM] | MIC (Salmonella typhimurium) [µM] | IC50 [8] [µM] | Compound | Activity (C2C12 [2]) | Activity (C2C12 [3]) | IC50 (A549) [µM] | IC50 (K562) [µM] | Activity (C2C12 [9])
1 | > 128 | > 128 | Active | > 128 | > 128 | > 128 | > 128 | > 128 | > 128 | Dose-dependent effect | > 128 | > 128 | > 128 | > 128 | > 128 | CC(C)[C@H](C)[C@@H](O)[C@H](O)[C@@H](C)[C@H]1CC(=O)[C@@H]2[C@@H]3[C@@H](O)[C@H](O)[C@H]4[C@H](O)[C@@H](O)CC[C@]4(C)[C@H]3CC[C@]12C | Active | Active | > 10 | > 10 | –
2 | > 128 | > 128 | Active | > 128 | > 128 | > 128 | > 128 | > 128 | > 128 | Dose-dependent effect | > 128 | > 128 | > 128 | > 128 | > 128 | CC(C)[C@@H](CC[C@@H](C)[C@H]1CC(=O)[C@@H]2[C@@H]3[C@@H](O)[C@H](O)[C@H]4C[C@@H](O)CC[C@]4(C)[C@H]3CC[C@]12C)[C@@H](C)O | Active | Active | > 10 | > 10 | –
3 | > 128 | > 128 | Active | > 128 | > 128 | > 128 | > 128 | > 128 | > 128 | Dose-dependent effect | > 128 | > 128 | > 128 | > 128 | > 128 | CC(C)C[C@@H](O)[C@H](O)[C@@H](C)[C@H]1CC(=O)[C@@H]2[C@@H]3[C@@H](O)[C@H](O)[C@H]4[C@H](O)[C@@H](O)CC[C@]4(C)[C@H]3CC[C@]12C | Active | Active | > 10 | > 10 | –
4 | > 128 | > 128 | – | > 128 | > 128 | > 128 | > 128 | > 128 | > 128 | – | > 128 | > 128 | > 128 | > 128 | > 128 | CC(C)C[C@H](O)C[C@@H](C)[C@H]1CC(=O)[C@@H]2[C@@H]3[C@@H](O)[C@H](O)[C@H]4[C@H](O)[C@@H](O)CC[C@]4(C)[C@H]3CC[C@]12C | Active | Active | > 10 | > 10 | –
5 | > 128 | > 128 | Active | > 128 | > 128 | > 128 | > 128 | > 128 | > 128 | Dose-dependent effect | > 128 | > 128 | > 128 | > 128 | > 128 | CC(C)[C@H](C)[C@@H](O)C[C@@H](C)[C@H]1CC(=O)[C@H]2[C@@H]3[C@@H](O)[C@H](O)[C@H]4[C@H](O)[C@@H](O)CC[C@]4(C)[C@H]3CC[C@]12C | Active | Active | > 10 | > 10 | –
6 | > 128 | > 128 | – | > 128 | > 128 | > 128 | > 128 | > 128 | > 128 | – | > 128 | > 128 | > 128 | > 128 | > 128 | CC(C)[C@H](C)[C@@H](O)[C@H](O)[C@@H](C)[C@H]1CC(=O)[C@@H]2[C@@H]3[C@@H](OS(=O)(=O)O)[C@H](O)[C@H]4[C@H](O)[C@@H](O)CC[C@]4(C)[C@H]3CC[C@]12C | Active | Active | > 10 | > 10 | –
7 | > 128 | > 128 | Active | > 128 | > 128 | > 128 | > 128 | > 128 | > 128 | Dose-dependent effect | > 128 | > 128 | > 128 | > 128 | > 128 | CC(C)[C@H](C)[C@@H](O)[C@H](O)[C@@H](C)[C@H]1CC(=O)[C@H]2[C@@H]3[C@@H](O)[C@H](O)[C@H]4[C@H](O)[C@@H](O)CC[C@]4(C)[C@H]3CC[C@]12C | Active | Active | > 10 | > 10 | inactive

Reference: ChEMBL document CHEMBL4138204, “Polyoxygenated Steroids from the Sponge Clathria gombawuiensis” (J Nat Prod, 2017)
